Results of several laboratories.
Protocols differ between the studies behind these lines.
Read-out: cell growth or viability

Cc1sc2c(c1C)C(c1ccc(Cl)cc1)=N[C@@H](CC(=O)NCCCCCCCCNC(=O)COc1cccc3c1C(=O)N(C1CCC(=O)NC1=O)C3=O)c1nnc(C)n1-2 (stereo partly shown)
IC50 (Jurkat; ATP luminescence; 72 h): 39 nM

Nc1ccc(/C=C/C(=O)N2CCc3c(oc4c(-c5ccc(F)cc5)cc(-c5cnc(C(=O)N6CCC(F)(F)CC6)nc5)cc34)C2)cn1
IC50 (MIA PaCa-2; CCK-8; 72 h): 1360 nM

COc1ccc(-c2cc(C(=O)Nc3ccccc3)c3cc(-c4cc(Cl)ccc4F)ccc3n2)cc1
IC50 (MIA PaCa-2; MTT; 48 h): > 50000 nM

C[C@H](CCC(=O)O)[C@H]1CC[C@H]2[C@@H]3CC[C@@H]4C[C@H](O)CC[C@]4(C)[C@H]3CC[C@]12C
IC50 (LNCaP; MTT; 72 h): 66000 nM

C=CC(=O)N1CCN(c2nc(=O)n(-c3c(C)ccnc3C(C)C)c3nc(-c4c(O)cccc4F)c(F)cc23)[C@@H](C)C1
IC50 (SW837; ATP luminescence): 46.3 nM

COc1cc2c3c(n(CCCN4CCOCC4)c(=O)c2cc1OC)-c1nc2c(cc1C3=O)OCO2
IC50 (KMS-27; MTS; 72 h): 530 nM

CN1CCC(NC(=O)c2ccc(-c3cc(C4CC4)c4oc5c(c4c3)CCN(C(=O)/C=C/c3ccc(N)nc3)C5)nn2)C(F)(F)C1 (stereo not shown)
IC50 (MIA PaCa-2; CCK-8; 72 h): 1900 nM

COc1cccc2c1C(=O)c1c(O)c3c(c(O)c1C2=O)C[C@@](O)(C(=O)CO)C[C@@H]3O[C@H]1C[C@H](N)[C@H](O)[C@H](C)O1
IC50 (MIA PaCa-2; MTT; 48 h): 25300 nM

COc1cc2c3c(n(CCCn4ccnc4)c(=O)c2cc1OC)-c1nc2c(cc1C3=O)OCO2
IC50 (KMS-27; MTS; 72 h): 238 nM

C=C(F)C(=O)N1CCN(c2nc(OC[C@@H]3CCCN3C)nc3c2CCN(c2cccc4cccc(Cl)c24)C3)C[C@@H]1CC#N
IC50 (MIA PaCa-2; ATP luminescence): 56.5 nM

COc1ccc(-c2cc(C(=O)Nc3ccccc3)c3cc(-c4cnc(Cl)c(C)c4)ccc3n2)cc1
IC50 (MIA PaCa-2; MTT; 48 h): > 50000 nM

COc1cc2c3c(n(CCCNC(C)C)c(=O)c2cc1OC)-c1nc2c(cc1C3=O)OCO2
IC50 (KMS-27; MTS; 72 h): 206 nM

Nc1ccc(/C=C/C(=O)N2CCc3c(oc4c(-c5ccc(F)cc5)cc(-c5ccc(C(=O)N6CCOCC6)nn5)cc34)C2)cn1
IC50 (MIA PaCa-2; CCK-8; 72 h): 460 nM

COc1ccc(F)cc1-c1ccc2nc(-c3ccccc3)cc(C(=O)Nc3ccccc3)c2c1
IC50 (MIA PaCa-2; MTT; 48 h): > 50000 nM

COc1cc2c3c(n(CCCNCCO)c(=O)c2cc1OC)-c1nc2c(cc1C3=O)OCO2
IC50 (KMS-27; MTS; 72 h): 141 nM

COc1ccc(F)cc1-c1ccc2nc(-c3ccc(F)cc3)cc(C(=O)Nc3ccccc3)c2c1
IC50 (MIA PaCa-2; MTT; 48 h): > 50000 nM

CCNCCCn1c2c(c3cc(OC)c(OC)cc3c1=O)C(=O)c1cc3c(nc1-2)OCO3
IC50 (MOLT-4; MTS; 72 h): 13 nM

CN1CCC(NC(=O)c2ccc(-c3cc(-c4ccsc4)c4oc5c(c4c3)CCN(C(=O)/C=C/c3ccc(N)nc3)C5)nn2)C(F)(F)C1 (stereo not shown)
IC50 (MIA PaCa-2; CCK-8; 72 h): 650 nM

COc1ccc(-c2cc(C(=O)Nc3ccccc3)c3cc(-c4cccs4)ccc3n2)cc1
IC50 (MIA PaCa-2; MTT; 48 h): > 50000 nM
